Experimental data taken from publication PMC6468299 (Nucleic Acids Research, 2019).

Assays:
Format in all cases: biochemical
DNA polymerase β (Pol-β) = DNA polymerase β (Pol-β) (Homo sapiens, UniProt P06746); experiment: DNA polymerase inhibition assay, Pol-β; conditions: 1 h, 3H-dTTP incorporation
How it was run: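 Reactions contained 25 μM each dATP/dCTP/dGTP, 25 nM TTP plus 1 μCi ³H-TTP, 160 nM template/primer, and serially diluted test nucleotide (0–200 μM). Incubation was 1 h at 37°C. DNA was TCA-precipitated, washed and counted; inhibition was taken from reduced incorporation. ddNTPs served as positive control.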

DNA polymerase γ (Pol-γ) = target: T1, DNA polymerase γ (Pol-γ) (Homo sapiens, UniProt P54098); experiment: DNA polymerase inhibition assay, Pol-γ; conditions: 1 h, 3H-dTTP incorporation
T1 sequence (P54098 1-1239): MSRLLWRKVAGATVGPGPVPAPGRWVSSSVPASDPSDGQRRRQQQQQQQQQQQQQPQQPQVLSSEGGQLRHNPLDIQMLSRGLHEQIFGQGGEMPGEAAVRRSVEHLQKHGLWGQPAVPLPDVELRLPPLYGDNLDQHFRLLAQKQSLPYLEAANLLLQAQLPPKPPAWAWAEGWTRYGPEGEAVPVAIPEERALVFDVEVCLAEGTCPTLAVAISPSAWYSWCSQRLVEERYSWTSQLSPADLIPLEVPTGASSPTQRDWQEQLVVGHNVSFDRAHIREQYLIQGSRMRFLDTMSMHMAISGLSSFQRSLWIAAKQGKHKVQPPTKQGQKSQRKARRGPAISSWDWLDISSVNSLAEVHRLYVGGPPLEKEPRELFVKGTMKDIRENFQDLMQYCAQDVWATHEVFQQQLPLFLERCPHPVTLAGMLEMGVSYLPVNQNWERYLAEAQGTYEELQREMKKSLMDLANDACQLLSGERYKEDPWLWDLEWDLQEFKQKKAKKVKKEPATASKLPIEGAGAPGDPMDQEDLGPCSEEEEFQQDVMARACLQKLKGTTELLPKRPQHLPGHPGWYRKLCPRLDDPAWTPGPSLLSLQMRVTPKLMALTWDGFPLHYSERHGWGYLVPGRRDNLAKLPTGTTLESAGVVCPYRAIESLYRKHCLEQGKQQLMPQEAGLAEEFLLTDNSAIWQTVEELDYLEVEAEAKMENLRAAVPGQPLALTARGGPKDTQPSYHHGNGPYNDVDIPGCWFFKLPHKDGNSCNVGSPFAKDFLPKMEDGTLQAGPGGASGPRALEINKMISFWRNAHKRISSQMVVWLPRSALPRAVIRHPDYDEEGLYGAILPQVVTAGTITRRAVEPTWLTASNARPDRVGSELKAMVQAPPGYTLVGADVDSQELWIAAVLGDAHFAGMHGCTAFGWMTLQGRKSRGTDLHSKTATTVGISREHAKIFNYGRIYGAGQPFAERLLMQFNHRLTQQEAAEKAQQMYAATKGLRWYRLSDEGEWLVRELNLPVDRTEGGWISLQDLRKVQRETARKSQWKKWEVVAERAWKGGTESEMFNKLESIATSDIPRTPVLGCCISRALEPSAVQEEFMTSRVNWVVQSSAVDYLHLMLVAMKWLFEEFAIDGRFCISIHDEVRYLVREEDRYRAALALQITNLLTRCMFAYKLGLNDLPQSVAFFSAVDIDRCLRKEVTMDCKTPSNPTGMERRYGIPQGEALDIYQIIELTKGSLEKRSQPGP
How it was run: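 Reactions contained 25 μM each dATP/dCTP/dGTP, 25 nM TTP plus 1 μCi ³H-TTP, 160 nM template/primer, and serially diluted test nucleotide (0–200 μM). Incubation was 1 h at 37°C, stopped with TCA (10% final). DNA was precipitated 40 min at 4°C, washed and scintillation-counted; inhibition was taken from reduced radioactivity.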

DNA polymerase α (Pol-α) = target: T2, DNA polymerase α (Pol-α) (Homo sapiens, UniProt P09884); experiment: DNA polymerase inhibition assay, Pol-α; conditions: Pol-α; 1 h, 3H-dTTP incorporation
T2 sequence (P09884 1-1462): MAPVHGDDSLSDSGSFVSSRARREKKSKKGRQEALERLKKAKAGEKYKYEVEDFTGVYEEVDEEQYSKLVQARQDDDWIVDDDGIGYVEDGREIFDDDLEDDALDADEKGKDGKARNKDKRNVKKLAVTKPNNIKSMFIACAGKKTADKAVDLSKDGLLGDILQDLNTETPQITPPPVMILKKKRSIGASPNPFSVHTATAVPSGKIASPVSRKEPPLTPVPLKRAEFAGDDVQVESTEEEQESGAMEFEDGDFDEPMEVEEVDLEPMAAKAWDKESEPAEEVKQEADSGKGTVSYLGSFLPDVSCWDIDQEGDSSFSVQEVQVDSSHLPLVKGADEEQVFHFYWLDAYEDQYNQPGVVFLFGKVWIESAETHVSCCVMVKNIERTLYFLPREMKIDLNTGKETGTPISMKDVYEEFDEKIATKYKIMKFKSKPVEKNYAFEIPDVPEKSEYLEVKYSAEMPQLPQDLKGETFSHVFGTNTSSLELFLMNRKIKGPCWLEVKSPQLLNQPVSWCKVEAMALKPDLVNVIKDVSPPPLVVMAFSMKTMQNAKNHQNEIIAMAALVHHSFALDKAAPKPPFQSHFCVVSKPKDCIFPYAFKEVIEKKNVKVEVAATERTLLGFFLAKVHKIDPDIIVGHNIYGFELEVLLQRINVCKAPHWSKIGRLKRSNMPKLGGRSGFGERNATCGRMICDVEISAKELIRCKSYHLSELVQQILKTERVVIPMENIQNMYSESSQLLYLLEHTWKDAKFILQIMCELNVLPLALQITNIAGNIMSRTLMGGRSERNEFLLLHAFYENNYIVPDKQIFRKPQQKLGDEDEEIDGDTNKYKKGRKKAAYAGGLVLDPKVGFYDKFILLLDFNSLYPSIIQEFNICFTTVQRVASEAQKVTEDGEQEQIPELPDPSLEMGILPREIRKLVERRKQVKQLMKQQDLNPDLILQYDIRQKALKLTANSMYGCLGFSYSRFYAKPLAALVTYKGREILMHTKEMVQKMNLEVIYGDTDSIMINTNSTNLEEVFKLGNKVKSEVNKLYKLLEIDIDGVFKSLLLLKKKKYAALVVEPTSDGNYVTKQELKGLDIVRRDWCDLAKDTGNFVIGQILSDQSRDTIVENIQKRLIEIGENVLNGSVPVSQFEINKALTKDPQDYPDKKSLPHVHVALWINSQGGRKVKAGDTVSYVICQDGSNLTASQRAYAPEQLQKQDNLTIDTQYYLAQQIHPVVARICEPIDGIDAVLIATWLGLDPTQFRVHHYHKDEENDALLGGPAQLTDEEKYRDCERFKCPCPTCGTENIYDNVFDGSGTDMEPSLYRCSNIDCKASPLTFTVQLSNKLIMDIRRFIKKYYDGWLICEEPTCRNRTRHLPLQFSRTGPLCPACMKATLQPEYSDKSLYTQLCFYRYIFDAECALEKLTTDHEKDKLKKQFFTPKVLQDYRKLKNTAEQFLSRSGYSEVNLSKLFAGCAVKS

SMILES | IC50 (DNA polymerase β (Pol-β)) | IC90 (DNA polymerase β (Pol-β)) | IC50 (DNA polymerase γ (Pol-γ)) | IC90 (DNA polymerase γ (Pol-γ)) | IC50 (DNA polymerase α (Pol-α)) | IC90 (DNA polymerase α (Pol-α))
Nc1ncnc2c1ncn2[C@@H]1O[C@H](COP(=O)(O)OP(=O)(O)OP(=O)(O)O)[C@@H](O)[C@H]1F [2′-F-ATP] | 175 µM | > 200 µM | > 200 µM | > 200 µM | > 200 µM | > 200 µM
Nc1ccn([C@@H]2O[C@H](COP(=O)(O)OP(=O)(O)OP(=O)(O)O)[C@@H](O)[C@H]2F)c(=O)n1 [2′-F-CTP] | > 200 µM | > 200 µM | > 200 µM | > 200 µM | > 200 µM | > 200 µM
Nc1nc2c(ncn2[C@@H]2O[C@H](COP(=O)(O)OP(=O)(O)OP(=O)(O)O)[C@@H](O)[C@H]2F)c(=O)[nH]1 [2′-F-GTP] | > 200 µM | > 200 µM | > 200 µM | > 200 µM | > 200 µM | > 200 µM
O=c1ccn([C@@H]2O[C@H](COP(=O)(O)OP(=O)(O)OP(=O)(O)O)[C@@H](O)[C@H]2F)c(=O)[nH]1 [2′-F-UTP] | 91.6 µM | > 200 µM | > 200 µM | > 200 µM | > 200 µM | > 200 µM
O=c1[nH]c(=O)n([C@@H]2O[C@H](COP(=O)(O)OP(=O)(O)OP(=O)(O)O)[C@@H](O)[C@@H]2F)cc1I [FIAU-TP, fialuridine triphosphate, reference compound] | 0.37 µM | 5.56 µM | 1.04 µM | 13.4 µM | 0.27 µM | 13.7 µM
